Results of several laboratories.
Target: Casein kinase I isoform gamma-2 (CSNK1G2, Homo sapiens, UniProt P78368)

| SMILES | observed | technique | concentration | remaining binding |
| --- | --- | --- | --- | --- |
| COc1ccc2c(c1)O[C@@H](c1ccc(OC)c(OC)c1)C[C@H]2NC(=O)C1(c2ccc3c(c2)OC(F)(F)O3)CC1 | cell-free assay | competition with immobilised ligand | 1 µM | 88% |
| O=C(c1ccc(Nc2ncc(Cl)c(-c3cc4ccccc4s3)n2)cc1)N1CCC(N2CCCC2)CC1 | binding | competition with immobilised ligand | 1 µM | 100% |
| Cn1nc(C(F)(F)F)cc1-c1cnc(N2CCc3cc(S(=O)(=O)Nc4c(F)cc(Cl)cc4F)cc(N4CCCC4=O)c32)nc1 | cell-free assay | competition with immobilised ligand | 1 µM | 100% |
| C[C@@H]1CCN(c2nccc(-c3cnn4ncccc34)n2)C1 | binding | – | 1 µM | 62% |
| O=C(N1CCS(=O)(=O)CC1)N1C[C@H](c2ccc(OC(F)(F)F)cc2)C[C@H](c2nc(C3CC3)no2)C1 | cell-free assay | competition with immobilised ligand | 1 µM | 89% |
| Nc1ncc2c(n1)-c1c([nH]c3ccc(C#CC4CC4)cc13)CCCC2 | binding | competition with immobilised ligand | 1 µM | 100% |
| c1cncc(-c2cccc(Nc3nccc(NC4CCCCC4)n3)c2)c1 | binding | competition with immobilised ligand | 10 µM | 80% |
| CN([C@@H]1CCc2c(CC(=O)O)c3cc(S(C)(=O)=O)ccc3n2C1)S(=O)(=O)c1ccc(F)cc1 | cell-free assay | competition with immobilised ligand | 1 µM | 100% |
| Cc1cnc(Nc2ccc(C(=O)N3CCC(N4CCCC4)CC3)cc2)nc1-c1cc2ccccc2s1 | binding | competition with immobilised ligand | 1 µM | 100% |
| F[C@@H]1CCN(c2nccc(-c3cnn4ncccc34)n2)C1 | binding | – | 1 µM | 74% |
| O=C(NCCCN1CCOCC1)c1ccc(Nc2ncc(Cl)c(-c3ccc(Cl)s3)n2)cc1 | binding | competition with immobilised ligand | 1 µM | 100% |
| Cc1c(C(=O)O)cc(-c2ccc(C3CCNCC3)cc2)c2ccc(-c3ccc(C(F)(F)F)cc3)cc12 | cell-free assay | competition with immobilised ligand | 1 µM | 100% |
| CN(C)c1nccc(-c2cnn3ncccc23)n1 | binding | – | 1 µM | 85% |
| N#Cc1ccccc1CSc1nnc2c(n1)[nH]c1ccccc12 | binding | competition with immobilised ligand | 10 µM | 81% |
| Cc1cnn2ncc(-c3ccnc(N(C)C)n3)c2c1 | binding | – | 1 µM | 100% |
| CC1=C(C#N)C(c2ccc3c(c2)c(NC(=O)c2ccccc2C)nn3C)C(C#N)=C(C)N1 | cell-free assay | competition with immobilised ligand | 1 µM | 95% |
| N[C@H]1CCN(c2nccc(-c3cnn4ncccc34)n2)C1 | binding | – | 1 µM | 98% |
| O=C(Nc1c[nH]nc1C(=O)NC1CCNCC1)c1cc(F)cc(F)c1 | binding | competition with immobilised ligand | 1 µM | 100% |
| CNC(=O)[C@@H]1CC[C@@H](n2c(-c3ccc4cnccc4c3)nc3ccc(C(=O)NCc4cccc(C(N)=O)c4)cc32)C1 | binding | competition with immobilised ligand | 1 µM | 97% |
| c1cnn2ncc(-c3ccnc(N4CCC45COC5)n3)c2c1 | binding | – | 1 µM | 77% |
